From EPA's CvTdb concentration-time database

Experiments:
Mouse [1] = test: concentration in plasma after dosing; conditions: 0.25 h; dosed: 2-Hydroxy-4-methoxybenzophenone; 250 mg/kg; oral; Female; B6C3F1
Rat [2] = test: concentration in plasma after dosing; conditions: dosed: 2-Hydroxy-4-methoxybenzophenone, 250 mg/kg, oral, Female, F344
Rat [3] = test: concentration in plasma after dosing; conditions: dosed: 2-Hydroxy-4-methoxybenzophenone, 250 mg/kg, oral, Male, F344
Rat [4] = test: concentration in plasma after dosing; conditions: dosed: 2-Hydroxy-4-methoxybenzophenone, 500 mg/kg, oral, Male, F344
Mouse [5] = test: concentration in plasma after dosing; conditions: 2 h; dosed: 2-Hydroxy-4-methoxybenzophenone; 250 mg/kg; oral; Female; B6C3F1
Mouse [6] = test: concentration in plasma after dosing; conditions: 3 h; dosed: 2-Hydroxy-4-methoxybenzophenone; 250 mg/kg; oral; Male; B6C3F1
Mouse [7] = test: concentration in plasma after dosing; conditions: 2.5 min; dosed: 2-Hydroxy-4-methoxybenzophenone; 250 mg/kg; oral; Male; B6C3F1
Rat [8] = test: concentration in plasma after dosing; conditions: 0.5 h; dosed: alpha-Thujone; 50 mg/kg; oral; Female; Harlan Sprague Dawley
Rat [9] = test: concentration in brain after dosing; conditions: 10 min; dosed: alpha-Thujone; 25 mg/kg; oral; Male; Harlan Sprague Dawley
Rat [10] = test: concentration in brain after dosing; conditions: 3 h; dosed: alpha-Thujone; 25 mg/kg; oral; Female; Harlan Sprague Dawley
Rat [11] = test: concentration in plasma after dosing; conditions: 10 min; dosed: alpha-Thujone; 50 mg/kg; oral; Female; Harlan Sprague Dawley
Rat [12] = test: concentration in brain after dosing; conditions: 0.5 h; dosed: alpha-Thujone; 25 mg/kg; oral; Male; Harlan Sprague Dawley
Rat [13] = test: concentration in brain after dosing; conditions: 0.5 h; dosed: alpha-Thujone; 50 mg/kg; oral; Female; Harlan Sprague Dawley
Rat [14] = test: concentration in plasma after dosing; conditions: 3 h; dosed: alpha-Thujone; 50 mg/kg; oral; Female; Harlan Sprague Dawley
Rat [15] = test: concentration in plasma after dosing; conditions: 5 min; dosed: alpha-Thujone; 50 mg/kg; oral; Female; Harlan Sprague Dawley
Rat [16] = test: concentration in plasma after dosing; conditions: 5 min; dosed: alpha-Thujone; 25 mg/kg; oral; Male; Harlan Sprague Dawley
Rat [17] = test: concentration in liver after dosing; conditions: 24 h; dosed: Perfluorohexane-1-sulphonic acid – potassium salt; 16 mg/kg; oral; Female; Harlan Sprague Dawley
Rat [18] = test: concentration in plasma after dosing; conditions: dosed: Perfluorohexane-1-sulphonic acid – potassium salt, 4 mg/kg, oral, Male, F344
Rat [19] = test: concentration in kidney after dosing; conditions: 48 h; dosed: Perfluorohexane-1-sulphonic acid – potassium salt; 16 mg/kg; oral; Female; Harlan Sprague Dawley
Rat [20] = test: concentration in plasma after dosing; conditions: dosed: Pyridine, 5 mg/kg, iv, Male, F344
Rat [21] = test: concentration in plasma after dosing; conditions: dosed: Pyridine, 5 mg/kg, iv, Male, F344; remark: listed apart in the source
Rat [22] = test: concentration in plasma after dosing; conditions: dosed: Methyleugenol, 37 mg/kg, oral, Male, F344/N
rat [23] = test: amount in urine after dosing (umol); conditions: inhalation, duration: 4 hr, F344 (Harlan Winkelmann)
Hamster = test: concentration in plasma after dosing; conditions: dosed: 2,4-Dichlorophenoxyacetic acid, 8.0 mg/kg, iv, Male, Syrian Golden
Outline: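 Data points giving concentration or amount against time came from published in vivo toxicokinetic studies and from two structured collections. PubMed searching, classifier screening and manual review located the studies. Most points were digitised from plot screenshots using WebPlotDigitizer, the rest were copied from tables, and all keep their reported units.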

Rat [24] = test: concentration in plasma after dosing; conditions: dosed: 2,4-Dichlorophenoxyacetic acid, 2.0 mg/kg, iv, Male, Sprague-Dawley
Rat [25] = test: concentration in plasma after dosing; conditions: 1.5 h; dosed: Primidone; 30 mg/kg; oral; Male; F344
Rat [26] = test: concentration in plasma after dosing; conditions: 3 h; dosed: Primidone; 130 mg/kg; oral; Female; F344
Rat [27] = test: concentration in plasma after dosing; conditions: 0.5 h; dosed: Primidone; 130 mg/kg; oral; Female; F344
Rat [28] = test: concentration in plasma after dosing; conditions: 3 h; dosed: Primidone; 30 mg/kg; oral; Female; F344
Rat [29] = test: concentration in plasma after dosing; conditions: 6 h; dosed: Primidone; 30 mg/kg; oral; Female; F344

O=C(c1ccccc1)c1ccc(O)cc1O [2,4-Dihydroxybenzophenone]
Conditions	concentration in plasma [ng/mL]
Mouse [1]	437
Mouse [5]	472
Mouse [6]	316
Mouse [7]	92.3

Conditions	concentration in plasma [ng/mL]
Rat [2], 0.25 h	359
Rat [2], 4 h	135
Rat [3], 0.5 h	256
Rat [3], 10 h	66.8
Rat [4], 0.5 h	236
Rat [4], 12 h	151

CC(C)[C@]12CC(=O)[C@H](C)[C@H]1C2 [alpha-Thujone]
Conditions	concentration in brain [ng/g]	concentration in plasma [ng/mL]
Rat [8]	–	433
Rat [9]	3920	–
Rat [10]	919	–
Rat [11]	–	835
Rat [12]	285	–
Rat [13]	865	–
Rat [14]	–	201
Rat [15]	–	2120
Rat [16]	–	570

O=S(=O)([O-])C(F)(F)C(F)(F)C(F)(F)C(F)(F)C(F)(F)C(F)(F)F.[K+] [Perfluorohexane-1-sulphonic acid – potassium salt]
Conditions	concentration in kidney [ng/g]	concentration in liver [ng/g]
Rat [17]	–	29500
Rat [19]	12000	–

Rat [18]
Conditions	concentration in plasma [ng/mL]
1 h	18800
12 h	32300
864 h	6150

c1ccncc1 [Pyridine]
concentration in plasma [ng/mL]
Conditions	0.25 h	2 h	6 h	14 h
Rat [20]	3670	–	1390	–
Rat [21]	–	2780	–	89

C=CCc1ccc(OC)c(OC)c1 [Methyleugenol]
Rat [22]
Conditions	concentration in plasma [ng/mL]
0.5 h	44.9
4 h	12.7

CC(C)(O)CO [2-methyl-1,2-propanediol]
rat [23]
Conditions	amount in urine
5.902 h, dosed: ethyl tert-butyl ether, 4.5 ppm	0.0942
5.941 h, dosed: methyl tert-butyl ether, 38.7 ppm	1.91
5.99 h, dosed: ethyl tert-butyl ether, 40.6 ppm	0.962
11.87 h, dosed: ethyl tert-butyl ether, 4.5 ppm	0.122
11.94 h, dosed: methyl tert-butyl ether, 38.7 ppm	1.17
11.96 h, dosed: ethyl tert-butyl ether, 40.6 ppm	0.855
11.97 h, dosed: methyl tert-butyl ether, 4.5 ppm	0.56
17.81 h, dosed: ethyl tert-butyl ether, 4.5 ppm	0.0535
17.95 h, dosed: methyl tert-butyl ether, 38.7 ppm	0.268
18.01 h, dosed: ethyl tert-butyl ether, 40.6 ppm	0.254
18.01 h, dosed: methyl tert-butyl ether, 4.5 ppm	0.155
23.76 h, dosed: ethyl tert-butyl ether, 4.5 ppm	0.0171
23.93 h, dosed: methyl tert-butyl ether, 38.7 ppm	0.126
23.95 h, dosed: methyl tert-butyl ether, 4.5 ppm	0.0371
23.96 h, dosed: ethyl tert-butyl ether, 40.6 ppm	0.0668
29.72 h, dosed: ethyl tert-butyl ether, 4.5 ppm	0.015
29.91 h, dosed: methyl tert-butyl ether, 38.7 ppm	0.0631
29.93 h, dosed: ethyl tert-butyl ether, 40.6 ppm	0.0668
29.96 h, dosed: methyl tert-butyl ether, 4.5 ppm	0.023

O=C(O)COc1ccc(Cl)cc1Cl [2,4-Dichlorophenoxyacetic acid]
concentration in plasma [ng/mL]
Conditions	0.25 h	0.5 h	0.75 h	1 h	2 h	2.5 h	2.5 min	3 h	10 min
Hamster	–	10700	–	1700	–	–	–	–	30200
Rat [24]	15300	6490	6000	–	1910	720	26200	282	–

CCC1(c2ccccc2)C(=O)NCNC1=O [Primidone]
Conditions	concentration in plasma [ng/mL]
Rat [25]	14000
Rat [26]	50400
Rat [27]	35300
Rat [28]	19900
Rat [29]	12100
